Half-life, Cmax and concentration data for 1 compound are collected here from ChEMBL document CHEMBL1140136, “Structural modifications of N-(1,2,3,4-tetrahydronaphthalen-1-yl)-4-aryl-1-piperazinehexanamides: influence on lipophilicity and 5-HT7 receptor activity. Part III” (J Med Chem, 2008).

A short description of data set [1]: Elimination half life in CD1 albino mouse brain at 10 mg/kg, ip. The class given is ADME, organism-based. Also noted: dose 10 mg/kg, route intraperitoneal. The note with it: read-out: beta t1/2. In outline:
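Male CD1 albino mice (25-30 g), 10 mg/kg i.p., 3 mice per time point. Brains were removed, blotted, frozen, homogenized in water (1 g/10 mL) and extracted twice with hexane/isoamyl alcohol. Parent and 1-arylpiperazine metabolite were measured by RP-HPLC-UV at 230 nm. LLOQ about 0.1 µg/g; no residual-blood correction. Cmax read directly, AUC by linear trapezoidal rule, t1/2 by noncompartmental analysis.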

The nature of data set [2]: Cmax in CD1 albino mouse brain at 10 mg/kg, ip after 30 mins. The class given is ADME, organism-based. Details: dose 10 mg/kg, route intraperitoneal. In outline:
(§1)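 Male CD1 mice (25-30 g) received 10 mg/kg ip, with 3 mice per time point. Heparinized trunk blood gave plasma; brain was homogenized in water (1 g/10 mL). Samples were extracted with hexane/isoamyl alcohol and assayed by RP-HPLC-UV at 230 nm with an internal standard. Quantification limits were 0.1 µg/mL plasma and 0.1 µg/g brain. Cmax and its time were read from the data.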

Data set [3] in a line: Cmax in CD1 albino mouse plasma at 10 mg/kg, ip after 15 mins.
Data set [4] can be described thus: Plasma concentration in CD1 albino mouse at 10 mg/kg, ip after 1 hr. Details: dose 10 mg/kg, route intraperitoneal. Type of data set: ADME, organism-based. In outline:
as §1

Where only a bound is given, the exact number is not on record here.

Take `CSc1ccccc1N1CCN(CCCCCC(=O)NC2CCCc3ccccc32)CC1` (centres undefined): in data set [1], the half-life was determined as 20 min. Further, the highest concentration (Cmax) in data set [2] was found to be 580 ng/g; in data set [3] it was 310 ng/mL. This compound returned a concentration at 1 h in data set [4] of less than 100 ng/mL.

Broadly, the Cmax is the highest concentration seen after dosing.
